From ChEMBL document CHEMBL1128557, “Synthesis, antitumor activity, and chemical properties of silaplatin and related platinum (II) and platinum (IV) complexes derived from beta-silyl amines” (J Med Chem, 1995)

Assays:
[1] = tested on: Tumor Cell line; assay: The compound was evaluated in vitro for the log10 molecular concentration that caused 50 % of 60 human tumor cell line kills; format: ADME, cell-based
Procedure, shortened: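 Human tumor cell lines (leukemia, non-small-cell lung, ovarian, renal) were preincubated 24 h. Platinum complexes were then added as five 10-fold dilutions, 0.01–100 μM, for 48 h, followed by in situ fixation and staining, with solubilized stain read spectrophotometrically. Log LC50 (50% cell kill) was averaged across cell lines within one experiment.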

[2] = tested on: Mus musculus; assay: The compound was evaluated for the median survival time (MST) in mice infected with cisplatin sensitive L1210 Leukemia (dose 10 mg/kg, ip), day 5; format: functional, organism-based; set-up: dose 10 mg/kg
Procedure, shortened: (§1)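 CD2F1 mice implanted ip on day 0 with 10^5 L1210/0 (parent) leukemia cells, in groups of 6 or 10 (20 or 30 controls). Complexes given ip in saline plus Tween 80 on days 1, 5 and 9. BWC is the group mean weight change, day 5 minus day 1. MST is median survival and %ILS is calculated from MST, both from dying mice only, excluding day 30 survivors.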

[3] = tested on: Mus musculus; assay: The compound was evaluated for the mean body weight change (BWC) in mice infected with cisplatin sensitive L1210 Leukemia (dose 40 mg/kg, ip),day 1; format: functional, organism-based; set-up: dose 40 mg/kg; procedure, shortened: as §1
[4] = tested on: Mus musculus; assay: The compound was evaluated for the mean body weight change (BWC) in mice infected with cisplatin sensitive L1210 Leukemia (dose 40 mg/kg, ip),day 5; format: functional, organism-based; set-up: dose 40 mg/kg; procedure, shortened: as §1
[5] = tested on: Mus musculus; assay: The compound was evaluated for the mean body weight change (BWC) in mice infected with cisplatin sensitive L1210 Leukemia (dose 80 mg/kg, ip),day 1; format: functional, organism-based; set-up: dose 80 mg/kg; procedure, shortened: as §1
[6] = tested on: Mus musculus; assay: The compound was evaluated for the mean body weight change (BWC) in mice infected with cisplatin sensitive L1210 Leukemia (dose 10 mg/kg, ip),day 1; format: functional, organism-based; set-up: dose 10 mg/kg; procedure, shortened: as §1
[7] = tested on: Tumor Cell line; assay: Evaluated in vitro for the log10 molecular concentration that caused 50 % inhibition of tumor growth of 60 human tumor cell lines; format: functional, cell-based
Procedure, shortened: (§2)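 Cells preincubated 24 h, then exposed to the agent at five 10-fold dilutions (0.01–100 μM for the platinum complexes) for 48 h. Cells fixed in situ and stained; solubilized stain read spectrophotometrically. Panel of leukemia, non-small-cell lung, ovarian and renal lines. Log GI50 or TGI taken per cell line in one experiment, then averaged across lines.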

[8] = tested on: Mus musculus; assay: The compound was evaluated for the median survival time (MST) in mice infected with cisplatin sensitive L1210 Leukemia (dose 10 mg/kg, ip), day 1; format: functional, organism-based; set-up: dose 10 mg/kg; procedure, shortened: as §1
[9] = tested on: Mus musculus; assay: The compound was evaluated for the median survival time (MST) in mice infected with cisplatin sensitive L1210 Leukemia (dose 40 mg/kg, ip), day 1; format: functional, organism-based; set-up: dose 40 mg/kg
Procedure, shortened: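 On day 0, 10⁵ parent or cisplatin-resistant L1210 cells were implanted ip into CD2F1 mice, 6 or 10 per dose group (20 or 30 controls). Dosing was ip on days 1, 5 and 9 in saline plus Tween 80. Median survival time was taken from dying mice only, excluding day-30 survivors. Both sublines were tested concurrently.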

[10] = tested on: Mus musculus; assay: The compound was evaluated for the median survival time (MST) in mice infected with cisplatin sensitive L1210 Leukemia (dose 80 mg/kg, ip), day 5; format: functional, organism-based; set-up: dose 80 mg/kg; procedure, shortened: as §1
[11] = tested on: Mus musculus; assay: The compound was evaluated for the mean body weight change (BWC) in mice infected with cisplatin sensitive L1210 Leukemia (dose 10 mg/kg, ip),day 5; format: functional, organism-based; set-up: dose 10 mg/kg; procedure, shortened: as §1
[12] = tested on: Mus musculus; assay: The compound was evaluated for the median survival time (MST) in mice infected with cisplatin sensitive L1210 Leukemia (dose 20 mg/kg, ip), day 5; format: functional, organism-based; set-up: dose 20 mg/kg; procedure, shortened: as §1
[13] = tested on: Mus musculus; assay: The compound was evaluated for the median survival time (MST) in mice infected with cisplatin sensitive L1210 Leukemia (dose 80 mg/kg, ip), day 1; format: functional, organism-based; set-up: dose 80 mg/kg; procedure, shortened: as §1
[14] = tested on: Mus musculus; assay: The compound was evaluated for the mean body weight change (BWC) in mice infected with cisplatin sensitive L1210 Leukemia (dose 80 mg/kg, ip),day 5; format: functional, organism-based; set-up: dose 80 mg/kg; procedure, shortened: as §1
[15] = tested on: Tumor Cell line; assay: Evaluated in vitro for the log10 molecular concentration that caused […] tumor growth of 60 human tumor cell lines.; format: functional, cell-based; procedure, shortened: as §2
[16] = tested on: Mus musculus; assay: The compound was evaluated for the median survival time (MST) in mice infected with cisplatin sensitive L1210 Leukemia (dose 40 mg/kg, ip), day 5; format: functional, organism-based; set-up: dose 40 mg/kg; procedure, shortened: as §1
[17] = tested on: Mus musculus; assay: The compound was evaluated for the mean body weight change (BWC) in mice infected with cisplatin sensitive L1210 Leukemia (dose 20 mg/kg, ip),day 5; format: functional, organism-based; set-up: dose 20 mg/kg; procedure, shortened: as §1

Substance	Log LC50 [1]	MST [2] [days]	BWC [3] [g]	BWC [4] [g]	BWC [5] [g]	BWC [6] [g]	GI50 [7] [µM]	MST [8] [days]	MST [9] [days]	MST [10] [days]	BWC [11] [g]	MST [12] [days]	MST [13] [days]	BWC [14] [g]	TGI [15] [µM]	MST [16] [days]	BWC [17] [g]
[Bis(aminomethyl)dimethylsilane]tetrachloroplatinum(IV) [listing 1 of 2 here]	> -4.02	–	–	–	–	–	–	–	–	–	–	–	–	–	–	–	–
[Bis(aminomethyl)dimethylsilane]tetrachloroplatinum(IV) [listing 2 of 2 here]	–	15	-2.4	-1.3	-5	0	4.79	18.5	27	10	0.1	19	8.3	-3.4	41.7	21	-0.6
[Bis(aminomethyl)ethylmethylsilane]tetrachloroplatinum(IV)	> -4.02	–	–	–	–	–	–	–	–	–	–	–	–	–	–	–	–
